Reference: ChEMBL document CHEMBL1153864, “Phase transfer catalyzed synthesis of bis-quinolines: antileishmanial activity in experimental visceral leishmaniasis and in vitro antibacterial evaluation” (Eur J Med Chem, 2009)
Converted amounts (≈) assume the structure as drawn.

Columns and labels:
Leishmania donovani [1] = assay: Antileishmanial activity against Leishmania donovani MHOM/IN/1983/AG83 amastigotes by Giemsa staining; assay type: functional, organism-based
Procedure, shortened: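 Peritoneal macrophages from thioglycolate-elicited exudate (~2×10^6/ml), adhered overnight on coverslips in RPMI-1640 + 10% FBS at 37 °C, 5% CO2. Infected 6 h with stationary-phase AG83 promastigotes (2×10^7/ml), washed, then exposed 24 h to 0.5, 1, 3, 5, 10 compound. Methanol-fixed, Giemsa-stained; amastigotes per 200 macrophages counted against untreated controls.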

[2] = Toxicity against golden Syrian hamster peritoneal macrophages; assay type: cell-based, Mesocricetus auratus; conditions: macrophage
Leishmania donovani [3] = assay: Antileishmanial activity against Leishmania donovani MHOM/IN/1983/AG83 promastigotes after 4 hrs by MTT assay; assay type: functional, organism-based; conditions: MHOM/IN/1983/AG83, 4 h
Procedure, shortened: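 AG83 promastigotes kept at 22 °C in M199 + 10% FBS. Log-phase cells (2×10^6/ml) exposed 2 h at 22 °C to 1, 3, 5, 7, 10, 15 compound; DMSO at 0.1% final. Cells washed with PBS, incubated 4 h at 22 °C with MTT (2 mg/ml). Formazan dissolved in DMSO and read at 570 nm; % lysis computed, IC50 by linear regression.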

Leishmania donovani [4] = assay: Antileishmanial activity against Leishmania donovani MHOM/IN/1983/AG83 promastigotes infected BALB/c mouse assessed as liver weight at 12.5 mg/kg, ip administered two times per week for 4 weeks; assay type: functional; conditions: route intraperitoneal
Procedure, shortened: (§1)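 BALB/c mice (4-6 weeks) were infected iv with 2 × 10^7 freshly transformed promastigotes. One month later, groups were dosed ip in 0.2% Tween 80 in PBS (0.02 M), twice weekly for one month (8 doses); controls got vehicle only. Mice were killed one month post-treatment and spleen and liver were weighed. Parasite load came from Giemsa impression smears as organ weight (mg) × amastigotes per cell nucleus × 2 × 10^5. Values are mean ± S.E. of 5 mice; unpaired t-test.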

Leishmania donovani [5] = assay: Antileishmanial activity against Leishmania donovani MHOM/IN/1983/AG83 promastigotes infected ip dosed BALB/c mouse assessed as reduction in spleen parasite burden administered two times per week for 4 weeks relative to control; assay type: functional; set-up: scale not given: the % may be the effect or the level left; procedure, shortened: as §1
Leishmania donovani [6] = assay: Antileishmanial activity against Leishmania donovani MHOM/IN/1983/AG83 promastigotes infected BALB/c mouse assessed as spleen weight at 12.5 mg/kg, ip administered two times per week for 4 weeks; assay type: functional; conditions: route intraperitoneal; procedure, shortened: as §1
Leishmania donovani [7] = assay: Antileishmanial activity against Leishmania donovani MHOM/IN/1983/AG83 promastigotes infected ip dosed BALB/c mouse assessed as reduction in liver parasite burden administered two times per week for 4 weeks relative to control; assay type: functional; set-up: scale not given: the % may be the effect or the level left; procedure, shortened: as §1

| IC50 (Leishmania donovani [1]) | SMILES | Activity [2] | IC50 (Leishmania donovani [3]) | Activity (Leishmania donovani [4]) | Activity (Leishmania donovani [5]) | Activity (Leishmania donovani [6]) | Activity (Leishmania donovani [7]) |
| --- | --- | --- | --- | --- | --- | --- | --- |
| 10 µg/mL (≈ 27.9 µM) | Cc1ccc2cccc(OCCCOc3cccc4ccc(C)nc34)c2n1 | > 200 µg/mL | 13.5 µg/mL (≈ 37.7 µM) | – | – | – | – |
| 2.8 µg/mL (≈ 8.22 µM) | N=C(N)c1ccc(OCCCCCOc2ccc(C(=N)N)cc2)cc1 [PENTAMIDINE] | > 90 µg/mL | 2.1 µg/mL (≈ 6.17 µM) | – | – | – | – |
| 2.3 µg/mL (≈ 7.61 µM) | c1cnc2c(OCOc3cccc4cccnc34)cccc2c1 | > 85 µg/mL | 2.4 µg/mL (≈ 7.94 µM) | 980 mg | 89% | 110 mg | 92% |

Second part, the compound before the results:

| SMILES | IC50 (Leishmania donovani [1]) | Activity [2] | IC50 (Leishmania donovani [3]) | Activity (Leishmania donovani [4]) | Activity (Leishmania donovani [5]) | Activity (Leishmania donovani [6]) | Activity (Leishmania donovani [7]) |
| --- | --- | --- | --- | --- | --- | --- | --- |
| Cc1ccc2cccc(OCCCCOc3cccc4ccc(C)nc34)c2n1 | 2.7 µg/mL (≈ 7.25 µM) | > 90 µg/mL | 3.2 µg/mL (≈ 8.59 µM) | 1125 mg | 73.5% | 190 mg | 78% |
| Cc1ccc2cccc(OCCCCCOc3cccc4ccc(C)nc34)c2n1 | 2.4 µg/mL (≈ 6.21 µM) | > 85 µg/mL | 2.8 µg/mL (≈ 7.24 µM) | 1020 mg | 82% | 135 mg | 88.5% |
| Cc1ccc2cccc(OCOc3cccc4ccc(C)nc34)c2n1 | 2.9 µg/mL (≈ 8.78 µM) | > 100 µg/mL | 3.4 µg/mL (≈ 10.3 µM) | 1205 mg | – | 232 mg | – |
| O=c1ccc2cccc3c2n1CCO3 [OXAZINOQUINOLONE] | 14 µg/mL (≈ 74.8 µM) | > 220 µg/mL | 16.5 µg/mL (≈ 88.1 µM) | – | – | – | – |
| C[C@@H]1[C@H](O)[C@@H](C)/C=C/C=C/C=C/C=C/C=C/C=C/C=C/[C@H](O[C@@H]2O[C@H](C)[C@@H](O)[C@H](N)[C@@H]2O)C[C@@H]2O[C@](O)(C[C@@H](O)C[C@@H](O)[C@H](O)CC[C@@H](O)C[C@@H](O)CC(=O)O[C@H]1C)C[C@H](O)[C@H]2C(=O)O [AMPHOTERICIN B] | 0.1 µg/mL (≈ 0.108 µM) | > 4 µg/mL | 0.16 µg/mL (≈ 0.173 µM) | – | – | – | – |
